Results reported in ChEMBL document CHEMBL2424622, “Development of amino-pyrimidine inhibitors of c-Jun N-terminal kinase (JNK): kinase profiling guided optimization of a 1,2,3-benzotriazole lead” (Bioorg Med Chem Lett, 2013).

Columns and labels:
[1] = biological target: Mitogen-activated protein kinase kinase kinase 11 (Homo sapiens) (UniProt Q16584); experiment: Competitive binding affinity to MLK3 (unknown origin) at 10 uM in presence of ATP relative to control
[2] = biological target: T1, Interleukin-1 receptor-associated kinase 3 (Homo sapiens) (UniProt Q9Y616); experiment: Competitive binding affinity to IRAK3 (unknown origin) at 10 uM in presence of ATP relative to control
T1 sequence (whole entry): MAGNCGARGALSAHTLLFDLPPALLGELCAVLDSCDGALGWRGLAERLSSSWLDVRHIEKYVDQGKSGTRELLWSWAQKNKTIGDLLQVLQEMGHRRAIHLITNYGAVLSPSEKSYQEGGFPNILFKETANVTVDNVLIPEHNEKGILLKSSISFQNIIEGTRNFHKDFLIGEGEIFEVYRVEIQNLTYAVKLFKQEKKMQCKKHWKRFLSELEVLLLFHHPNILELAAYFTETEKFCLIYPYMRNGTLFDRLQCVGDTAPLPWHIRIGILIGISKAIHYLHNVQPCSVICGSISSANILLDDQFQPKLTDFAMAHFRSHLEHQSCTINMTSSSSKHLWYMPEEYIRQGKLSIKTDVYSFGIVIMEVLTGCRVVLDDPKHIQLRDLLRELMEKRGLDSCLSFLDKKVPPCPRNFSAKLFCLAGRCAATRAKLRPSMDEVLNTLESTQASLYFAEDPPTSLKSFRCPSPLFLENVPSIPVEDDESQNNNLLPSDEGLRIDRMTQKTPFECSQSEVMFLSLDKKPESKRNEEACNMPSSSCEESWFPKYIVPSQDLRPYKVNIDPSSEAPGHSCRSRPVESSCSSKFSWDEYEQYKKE

[3] = tested on: Epidermal growth factor receptor (Homo sapiens), P00533 [L861Q]; experiment: Competitive binding affinity to EGFR L861Q mutant (unknown origin) at 10 uM in presence of ATP relative to control
How it was run: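 In vitro ATP-site competition binding assay, part of profiling against a diverse panel of 128 kinases. Each compound was tested at a single concentration of 10 µM. Kinome selectivity was summarized as S15 selectivity scores.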

[4] = biological target: Dual specificity tyrosine-phosphorylation-regulated kinase 1B (Homo sapiens) (UniProt Q9Y463); experiment: Competitive binding affinity to DYRK1B (unknown origin) at 10 uM in presence of ATP relative to control
[5] = biological target: Death-associated protein kinase 1 (Homo sapiens, UniProt P53355); experiment: Competitive binding affinity to DAPK1 (unknown origin) at 10 uM in presence of ATP relative to control
[6] = biological target: Activin receptor type-2B (Homo sapiens) (UniProt Q13705); experiment: Competitive binding affinity to ACVR2B (unknown origin) at 10 uM in presence of ATP relative to control
[7] = biological target: Activin receptor type-2A (Homo sapiens) (UniProt P27037); experiment: Competitive binding affinity to ACVR2A (unknown origin) at 10 uM in presence of ATP relative to control
[8] = biological target: T2, Serine/threonine-protein kinase D3 (Homo sapiens) (UniProt O94806); experiment: Competitive binding affinity to PRKD3 (unknown origin) at 10 uM in presence of ATP relative to control
T2 sequence (whole entry): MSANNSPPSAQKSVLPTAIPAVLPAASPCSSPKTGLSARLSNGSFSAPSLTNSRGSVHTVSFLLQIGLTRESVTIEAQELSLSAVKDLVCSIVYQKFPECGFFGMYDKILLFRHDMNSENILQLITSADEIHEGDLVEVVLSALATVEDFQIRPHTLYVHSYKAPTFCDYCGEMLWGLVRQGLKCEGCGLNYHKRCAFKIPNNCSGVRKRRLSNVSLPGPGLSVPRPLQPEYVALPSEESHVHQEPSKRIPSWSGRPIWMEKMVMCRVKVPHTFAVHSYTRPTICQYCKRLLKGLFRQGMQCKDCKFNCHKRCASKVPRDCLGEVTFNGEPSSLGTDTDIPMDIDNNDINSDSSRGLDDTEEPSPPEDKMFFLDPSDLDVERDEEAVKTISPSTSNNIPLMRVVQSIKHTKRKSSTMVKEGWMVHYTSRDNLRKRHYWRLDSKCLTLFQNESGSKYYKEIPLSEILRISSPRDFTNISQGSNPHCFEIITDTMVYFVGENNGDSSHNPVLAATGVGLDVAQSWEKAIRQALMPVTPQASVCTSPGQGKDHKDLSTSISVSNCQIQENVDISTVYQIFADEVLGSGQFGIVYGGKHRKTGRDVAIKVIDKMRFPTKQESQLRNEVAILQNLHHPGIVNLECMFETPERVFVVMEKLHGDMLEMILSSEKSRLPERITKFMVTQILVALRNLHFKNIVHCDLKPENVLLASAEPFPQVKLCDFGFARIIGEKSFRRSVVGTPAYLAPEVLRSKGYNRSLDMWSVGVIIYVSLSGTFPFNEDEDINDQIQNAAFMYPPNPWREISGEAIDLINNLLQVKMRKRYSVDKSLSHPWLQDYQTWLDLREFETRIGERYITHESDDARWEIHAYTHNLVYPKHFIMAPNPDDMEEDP

Chain of Death-associated protein kinase 1 (P53355 whole entry, looked up): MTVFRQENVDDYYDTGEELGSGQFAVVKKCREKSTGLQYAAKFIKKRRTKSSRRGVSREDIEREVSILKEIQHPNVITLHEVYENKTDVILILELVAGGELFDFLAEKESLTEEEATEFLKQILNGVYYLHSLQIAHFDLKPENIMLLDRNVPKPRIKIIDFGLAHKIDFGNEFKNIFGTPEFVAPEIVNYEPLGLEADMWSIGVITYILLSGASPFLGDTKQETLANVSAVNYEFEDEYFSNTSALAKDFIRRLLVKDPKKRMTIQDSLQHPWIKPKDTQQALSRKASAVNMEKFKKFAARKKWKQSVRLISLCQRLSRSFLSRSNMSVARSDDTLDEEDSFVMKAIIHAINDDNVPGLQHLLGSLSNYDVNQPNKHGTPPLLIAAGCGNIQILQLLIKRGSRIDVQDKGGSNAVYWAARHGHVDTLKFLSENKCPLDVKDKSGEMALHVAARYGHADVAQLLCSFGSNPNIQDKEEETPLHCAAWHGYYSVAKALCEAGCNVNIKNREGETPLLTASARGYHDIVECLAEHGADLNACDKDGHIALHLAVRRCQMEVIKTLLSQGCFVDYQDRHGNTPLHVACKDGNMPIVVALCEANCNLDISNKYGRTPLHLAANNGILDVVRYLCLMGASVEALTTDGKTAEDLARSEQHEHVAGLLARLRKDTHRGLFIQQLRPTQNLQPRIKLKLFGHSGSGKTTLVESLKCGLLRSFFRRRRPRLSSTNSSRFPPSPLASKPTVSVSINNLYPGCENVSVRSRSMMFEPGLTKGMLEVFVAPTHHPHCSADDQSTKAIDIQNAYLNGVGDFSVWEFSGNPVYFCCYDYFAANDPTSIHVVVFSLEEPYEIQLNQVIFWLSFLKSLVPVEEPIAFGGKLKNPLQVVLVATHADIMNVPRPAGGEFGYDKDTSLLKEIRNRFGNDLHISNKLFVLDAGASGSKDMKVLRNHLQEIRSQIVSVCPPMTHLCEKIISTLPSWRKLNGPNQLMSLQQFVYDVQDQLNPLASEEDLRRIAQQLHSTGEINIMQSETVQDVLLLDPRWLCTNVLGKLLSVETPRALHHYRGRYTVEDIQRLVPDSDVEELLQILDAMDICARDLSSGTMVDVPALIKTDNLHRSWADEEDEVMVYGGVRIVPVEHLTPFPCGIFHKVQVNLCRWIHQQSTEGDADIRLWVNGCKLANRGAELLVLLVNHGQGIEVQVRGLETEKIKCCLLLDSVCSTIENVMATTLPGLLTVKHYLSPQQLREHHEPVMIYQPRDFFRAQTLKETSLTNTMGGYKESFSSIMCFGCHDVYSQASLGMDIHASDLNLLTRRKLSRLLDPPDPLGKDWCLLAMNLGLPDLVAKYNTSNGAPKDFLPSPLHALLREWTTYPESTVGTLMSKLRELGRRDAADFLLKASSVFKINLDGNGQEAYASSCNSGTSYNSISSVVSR
Chain of Activin receptor type-2A (Homo sapiens) (P27037 whole entry): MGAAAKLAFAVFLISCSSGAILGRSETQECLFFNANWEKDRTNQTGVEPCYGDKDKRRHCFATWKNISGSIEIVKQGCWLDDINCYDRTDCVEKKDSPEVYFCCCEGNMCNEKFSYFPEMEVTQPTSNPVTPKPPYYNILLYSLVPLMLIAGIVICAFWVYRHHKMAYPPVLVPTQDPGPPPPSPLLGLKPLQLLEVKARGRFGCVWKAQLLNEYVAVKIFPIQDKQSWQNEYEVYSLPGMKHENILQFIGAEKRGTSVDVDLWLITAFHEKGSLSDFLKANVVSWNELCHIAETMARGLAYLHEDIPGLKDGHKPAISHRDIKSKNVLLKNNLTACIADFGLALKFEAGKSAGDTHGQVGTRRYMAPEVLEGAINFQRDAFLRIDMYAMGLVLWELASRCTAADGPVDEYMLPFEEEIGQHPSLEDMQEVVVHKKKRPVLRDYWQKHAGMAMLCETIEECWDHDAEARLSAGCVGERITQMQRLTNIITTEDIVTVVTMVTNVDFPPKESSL
Chain of Dual specificity tyrosine-phosphorylation-regulated kinase 1B (Homo sapiens) (Q9Y463 whole entry, looked up): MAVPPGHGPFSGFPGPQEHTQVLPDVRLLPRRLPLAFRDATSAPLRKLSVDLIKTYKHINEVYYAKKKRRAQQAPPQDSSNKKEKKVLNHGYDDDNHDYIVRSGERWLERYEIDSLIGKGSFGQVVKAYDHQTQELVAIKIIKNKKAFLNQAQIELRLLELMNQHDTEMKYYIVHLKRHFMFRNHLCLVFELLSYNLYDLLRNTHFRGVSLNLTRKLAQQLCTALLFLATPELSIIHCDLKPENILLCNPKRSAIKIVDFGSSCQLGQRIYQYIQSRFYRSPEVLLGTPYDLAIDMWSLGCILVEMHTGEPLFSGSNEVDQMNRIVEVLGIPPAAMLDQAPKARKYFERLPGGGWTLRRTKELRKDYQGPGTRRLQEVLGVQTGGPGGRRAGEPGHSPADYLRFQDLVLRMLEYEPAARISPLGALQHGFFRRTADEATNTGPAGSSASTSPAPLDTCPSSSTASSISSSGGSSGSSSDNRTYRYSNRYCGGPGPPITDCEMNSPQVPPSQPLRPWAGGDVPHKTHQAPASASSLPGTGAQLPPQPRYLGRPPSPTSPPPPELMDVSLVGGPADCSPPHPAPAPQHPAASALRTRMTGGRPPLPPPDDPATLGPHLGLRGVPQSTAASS
Chain of Epidermal growth factor receptor (Homo sapiens), P00533 [L861Q] (P00533 whole entry L861Q): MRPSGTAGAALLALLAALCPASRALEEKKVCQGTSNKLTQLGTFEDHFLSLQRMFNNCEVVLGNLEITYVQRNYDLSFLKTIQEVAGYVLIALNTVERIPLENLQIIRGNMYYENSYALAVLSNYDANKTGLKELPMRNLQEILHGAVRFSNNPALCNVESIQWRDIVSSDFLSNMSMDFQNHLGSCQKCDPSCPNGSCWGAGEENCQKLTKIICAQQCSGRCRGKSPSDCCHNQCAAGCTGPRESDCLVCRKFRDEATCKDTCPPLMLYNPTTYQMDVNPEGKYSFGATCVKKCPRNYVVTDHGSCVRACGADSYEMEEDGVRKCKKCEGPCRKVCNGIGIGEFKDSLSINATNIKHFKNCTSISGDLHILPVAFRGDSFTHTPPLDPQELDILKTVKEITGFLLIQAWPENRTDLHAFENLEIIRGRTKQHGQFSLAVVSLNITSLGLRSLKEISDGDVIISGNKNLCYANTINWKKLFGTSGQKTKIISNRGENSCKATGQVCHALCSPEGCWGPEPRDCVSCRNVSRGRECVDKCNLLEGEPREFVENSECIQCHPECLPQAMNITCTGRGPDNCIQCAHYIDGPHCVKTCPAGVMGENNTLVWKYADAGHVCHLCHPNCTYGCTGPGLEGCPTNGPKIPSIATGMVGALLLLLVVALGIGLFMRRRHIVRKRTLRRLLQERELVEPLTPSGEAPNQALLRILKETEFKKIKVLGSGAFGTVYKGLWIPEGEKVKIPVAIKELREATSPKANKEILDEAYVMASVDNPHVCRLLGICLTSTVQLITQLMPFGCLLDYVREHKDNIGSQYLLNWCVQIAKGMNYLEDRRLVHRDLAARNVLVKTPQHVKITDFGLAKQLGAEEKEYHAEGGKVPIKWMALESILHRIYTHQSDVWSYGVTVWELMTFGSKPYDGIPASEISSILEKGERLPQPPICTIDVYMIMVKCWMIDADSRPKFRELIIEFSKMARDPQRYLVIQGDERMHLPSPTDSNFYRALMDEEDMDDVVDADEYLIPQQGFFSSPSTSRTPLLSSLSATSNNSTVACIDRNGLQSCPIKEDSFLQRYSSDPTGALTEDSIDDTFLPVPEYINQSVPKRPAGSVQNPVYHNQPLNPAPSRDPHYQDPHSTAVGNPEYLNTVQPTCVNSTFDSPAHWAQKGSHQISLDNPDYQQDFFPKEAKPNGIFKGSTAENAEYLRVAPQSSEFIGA
Chain of Mitogen-activated protein kinase kinase kinase 11 (Homo sapiens) (Q16584 whole entry, looked up): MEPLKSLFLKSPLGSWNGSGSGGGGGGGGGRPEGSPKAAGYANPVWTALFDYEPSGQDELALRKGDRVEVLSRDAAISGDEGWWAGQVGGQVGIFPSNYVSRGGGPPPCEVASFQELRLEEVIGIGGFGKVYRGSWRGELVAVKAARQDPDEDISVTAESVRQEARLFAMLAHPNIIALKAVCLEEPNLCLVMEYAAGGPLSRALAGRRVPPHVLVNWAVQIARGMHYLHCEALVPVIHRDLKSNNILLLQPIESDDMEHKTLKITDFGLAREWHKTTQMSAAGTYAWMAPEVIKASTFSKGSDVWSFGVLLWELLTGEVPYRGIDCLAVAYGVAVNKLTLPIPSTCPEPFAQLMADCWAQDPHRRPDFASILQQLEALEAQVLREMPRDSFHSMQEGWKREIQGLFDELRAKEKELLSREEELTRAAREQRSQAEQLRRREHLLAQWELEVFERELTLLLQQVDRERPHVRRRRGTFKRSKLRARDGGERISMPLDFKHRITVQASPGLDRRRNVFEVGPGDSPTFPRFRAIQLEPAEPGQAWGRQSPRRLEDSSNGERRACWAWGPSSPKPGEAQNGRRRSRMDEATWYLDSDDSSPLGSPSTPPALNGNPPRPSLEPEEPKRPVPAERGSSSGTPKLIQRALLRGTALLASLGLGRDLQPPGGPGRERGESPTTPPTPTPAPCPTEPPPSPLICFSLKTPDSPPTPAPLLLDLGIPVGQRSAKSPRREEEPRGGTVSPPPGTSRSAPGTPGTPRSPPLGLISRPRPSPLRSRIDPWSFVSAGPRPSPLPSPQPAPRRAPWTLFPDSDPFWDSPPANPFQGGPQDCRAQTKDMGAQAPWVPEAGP

SMILES | inhibition [1] [%] | inhibition [2] [%] | inhibition [3] [%] | inhibition [4] [%] | inhibition [5] [%] | inhibition [6] [%] | inhibition [7] [%] | inhibition [8] [%]
O[C@H]1CC[C@H](Nc2nccc(-n3nnc4ccccc43)n2)CC1 | < 50 | 85 | < 50 | 100 | 98 | 74 | < 50 | 100
CS(=O)(=O)CCCOc1cccc2c1ccn2-c1ccnc(N[C@H]2CC[C@H](C(=O)N3CCC(O)CC3)CC2)n1 |  |  |  |  | > 85 |  |  | 
O[C@H]1CC[C@H](Nc2nccc(-n3ncc4ccccc43)n2)CC1 | < 50 | 88 | < 50 | 99 | < 50 | < 50 | < 50 | 96
O[C@H]1CC[C@H](Nc2nccc(-c3n[nH]c4ccccc34)n2)CC1 | 88 |  | < 50 |  |  | < 50 | < 50 | 
O[C@H]1CC[C@H](Nc2nccc(-n3ccc4ccccc43)n2)CC1 | < 50 | 87 | < 50 | 100 | < 50 | < 50 | < 50 | 94
